Results: PubChem BioAssay AID775 (SRMLSC, 2007)
Among all 130,000 compounds or so, about 900 (0.69%) were called active.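 How the source made its calls: active means inhibition above a set limit, placed 3 SD over the median of all compounds (cut at about 26% in these data); inactive means the rest.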 Only a selection was taken, and actives are over-represented in it overall.

assay: rescue of nicotinamide-shortened yeast lifespan – S. cerevisiae, OD615, primary screen (AID 775);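 further: 0% = nicotinamide-treated wells and 100% = cells grown without nicotinamide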; conditions: S. cerevisiae growth with nicotinamide, at 10 µM, stronger effect = higher value, deaD strain in restrictive glucose medium
How it was run: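 Material: Modified budding yeast, DeaD strain | Medium: Restrictive glucose medium | Probe or stimulus: 1.5 mM nicotinamide | Dosing: Single dose 10 µM compound, 0.25% DMSO | Times: 48 h at 30 °C | Technique: OD615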

| SMILES | inhibition of the nicotinamide effect |
| --- | --- |
| O=C1CCCC(O)=C1N=Nc1ccc2ncsc2c1 | -3.17% (inactive) |
| O=C(O)C1CC(=O)N(Cc2cccnc2)C1 (stereo not drawn) | -1.28% (inactive) |
| O=C(NC(=O)c1ccccc1)NC(=O)c1ccccc1 | -15.8% (inactive) |
| COc1ccc(C)cc1NC(=O)C(OC(=O)c1cccc(S(=O)(=O)N(C)c2ccccc2)c1)c1ccccc1 (stereo not drawn) | -5.56% (inactive) |
| COc1ccc(/C=C(/CC(=O)Nc2ccc(C)cc2)c2nc3ccccc3s2)cc1 | -0.84% (inactive) |
| CCCCCOc1ccc(/C=C/C(=O)NCCc2nc3ccccc3[nH]2)cc1OC | 3.92% (inactive) |
| CCC1=NN(C(=O)Cc2ccc([N+](=O)[O-])cc2)C(O)(c2ccc(Br)cc2)C1 (stereo not drawn) | 3.83% (inactive) |
| Cc1cc(C)c(NC(=S)N2CCCC2C(=O)O)c(C)c1 (stereo not drawn) | -4.99% (inactive) |
| Cc1ccc(S(=O)(=O)Nc2ccccc2CNc2c(C)n(C)n(-c3ccccc3)c2=O)cc1 | 43% (active) |
| Cc1ccc(SCCC(=O)NC(C(C)C)C(C)C)cc1 | 1.38% (inactive) |
| CCN(CC)CCn1c(/N=C/c2cc(Br)ccc2O)nc2ccccc21 | 37.7% (active) |
| CCCCN(C)c1ccc([N+](=O)[O-])cc1 | 0.62% (inactive) |
| COc1ccc(COC(=O)N/N=C(\C)CC(=O)Nc2ccc(Cl)cc2)cc1 | -3.92% (inactive) |
| Cc1noc(/C=C/c2ccco2)c1S(=O)(=O)N1CCC(C(=O)Nc2ccc(Cl)cn2)CC1 | 10.7% (inactive) |
| CCCn1c(=O)c2c(C(F)(F)F)cc(-c3cccs3)nc2n(CCC)c1=O | 3.84% (inactive) |
| NS(=O)(=O)c1ccc(CCNC(=S)Nc2ccc(S(N)(=O)=O)cc2)cc1 | 1.53% (inactive) |
| CCc1cc(-c2n[nH]c(=S)n2CC(C)C)cs1 | 7.5% (inactive) |
| COC(=O)c1cn(C)c2ccc(S(=O)(=O)N3CC(C)CC(C)C3)cc2c1=O (stereo not drawn) | -19.7% (inactive) |
| O=C(Oc1ccc([N+](=O)[O-])cc1)c1ccc2ccccc2n1 | 75.9% (active) |
| Cc1cc(/C=C2/NC(=O)NC2=O)c(C)n1-c1cccnc1 | -0.65% (inactive) |
| COCCn1c(=O)[nH]c(=O)c2cc(C(=O)c3cc(OC)ccc3O)cnc21 | -5.05% (inactive) |
| O=C(N/N=C/c1coc2ccccc2c1=O)c1cc2ccccc2o1 | 19.2% (inactive) |
| CC(=O)Nc1ccc(S(=O)(=O)NC2(C(F)(F)F)C(=O)Nc3c2c(=O)[nH]c(=O)n3Cc2ccccc2)cc1 (stereo not drawn) | 2.33% (inactive) |
| Cc1sc(NC(=S)NC(=O)c2cccs2)nc1-c1ccc(CC(C)C)cc1 | -13.7% (inactive) |

| SMILES | inhibition of the nicotinamide effect |
| --- | --- |
| COC(=O)c1ccccc1SC1CC(=O)N(c2cccc(C)c2)C1=O (stereo not drawn) | -3.77% (inactive) |
| COc1cc(OC)c(-n2cc(-c3ccc(Cl)cc3)[nH]c2=O)cc1Cl | -0.64% (inactive) |
| COc1ccc(C(=O)COC(=O)c2ccc3ccccc3n2)cc1 | -4.94% (inactive) |
| CC(NC(=S)Nc1ccc(S(N)(=O)=O)cc1)c1ccc2c(c1)OCO2 (stereo not drawn) | -4.33% (inactive) |
| COc1cc(OC)c(-n2c(C)cc(C=O)c2C)cc1Cl | 39.8% (active) |
| O=C(/C=C/c1ccccc1[N+](=O)[O-])NCC1CCCO1 (stereo not drawn) | 1.94% (inactive) |
| O=C(Cc1cccc2ccccc12)NCCC1=CCCCC1 | 10.1% (inactive) |
| COc1ccc(S(=O)(=O)Nc2c(C)n(C)n(-c3ccccc3)c2=O)cc1 | -9.71% (inactive) |
| Cc1ccc(NC(=O)CCC(=O)N/N=C/c2ccco2)c(C)c1 | 0.43% (inactive) |
| CCCc1nc2c(c(=O)c3ccccc3n2C)c(=O)n1C1CCCCCC1 | 47.5% (active) |
| CCN(CC)S(=O)(=O)c1cccc(-c2n[nH]c(=S)n2/N=C/c2ccc(C(=O)OC)cc2)c1 | -2.04% (inactive) |
| CC(=O)c1c(O)cc2n(c1=O)-c1ccc(Cl)cc1C2(C)C | 50.9% (active) |
| CCn1ncc(CNC(=O)C2(C)CC2(Br)Br)c1C (stereo not drawn) | 9.74% (inactive) |
| COc1ccc(C(CC(=O)Nc2ccc(C)cc2)NC(=O)C(F)(F)F)cc1 (stereo not drawn) | -0.39% (inactive) |
| O=c1c2ccccc2nc(CSc2nnnn2-c2ccccc2)n1-c1ccccc1 | -5.7% (inactive) |
| O=C(CN1C(=O)NC2(CCCCCC2)C1=O)NCc1cccs1 | 7.48% (inactive) |
| CC(CC(=O)N1CCN(c2ccccc2)CC1)c1ccccc1 (stereo not drawn) | -11.3% (inactive) |
| O=C(OC1CCOC1=O)c1cccc(S(=O)(=O)Nc2ccc(F)cc2)c1 (stereo not drawn) | 1.4% (inactive) |
| Oc1ccc(Br)cc1C=Nc1ccc2[nH]ncc2c1 | 40.4% (active) |
| O=C(C(Cl)Cl)N1CCN(c2ccccn2)CC1 | 1.15% (inactive) |
| CCS(=O)(=O)Nc1cccc(-c2cc(-c3ccccc3)c3cc(C)ccc3n2)c1 | 1.36% (inactive) |
| Cc1c(C2=CCN(S(=O)(=O)c3ccc(Cl)cc3)CC2)c2ccccc2n1C | 2.05% (inactive) |
| O=C(COC(=O)c1cc(=O)[nH]c2ccccc12)Nc1nc(-c2cccc(Br)c2)cs1 | -0.45% (inactive) |
| Cc1cccc(NC(=S)Nc2ccc3cn[nH]c3c2)c1 | 3.23% (inactive) |

| SMILES | inhibition of the nicotinamide effect |
| --- | --- |
| Cn1c(=O)c(C(=O)Nc2ncccn2)c(O)c2ccccc21 | -13.7% (inactive) |
| Cc1cc(C(=O)N/N=C/c2cc([N+](=O)[O-])cc(C)c2O)n[nH]1 | -1.48% (inactive) |
| COC(=O)c1ccccc1OCC(=O)N1CCN(c2ccc(Cl)cc2)CC1 | -19.3% (inactive) |
| COc1cccc(NC(=O)CC(c2ccc(OC(C)C)cc2)c2ccccc2OC)c1 (stereo not drawn) | 9.84% (inactive) |
| CCOc1ccc2nc(C(=O)N3CCCC(C)C3)sc2c1 (stereo not drawn) | -4.7% (inactive) |
| Cc1ccccc1N/C(SCc1ccc(Cl)cc1)=C(/C#N)C(N)=O | 1.27% (inactive) |
| COc1ccc(NC(=O)/C(Cl)=C(/Cl)S(=O)Cc2ccc(C)cc2)cn1 (stereo not drawn) | 45.5% (active) |
| O=C(NCc1ccccc1Cl)C1CCC(CNc2c(N3CCCCC3)c(=O)c2=O)CC1 (stereo not drawn) | 3.91% (inactive) |
| COc1ccc(-n2c(=S)[nH]c3sc4c(c3c2=O)CCc2ccccc2-4)cc1 | 8.03% (inactive) |
| CNC(=O)/C(C#N)=C/c1c(F)cccc1Cl | 43.1% (active) |
| COc1ccc(C2C(C(=O)N3CCN(c4ccc(OC)cc4)CC3)c3ccccc3C(=O)N2C)cc1 (stereo not drawn) | -6.01% (inactive) |
| CC1Cc2ccccc2N1C(=O)Cn1cnc2ccccc2c1=O (stereo not drawn) | 55.5% (active) |
| O=C(O)c1cccc2c1C(=O)N(C1CCCCC1)C2 | 63.7% (active) |
| Cc1ccc(C)c2[nH]c(=O)c(CCNC(=O)c3cccs3)cc12 | -0.37% (inactive) |
| CCOC(=O)NN1C(=O)c2ccccc2NC1c1cccc(O)c1 (stereo not drawn) | -1.57% (inactive) |
| Cc1ccc(NN=C2C(=O)OC(C)(C)OC2=O)c(C)c1 | -2.15% (inactive) |
| S=C1Nc2cc(Cl)ccc2Sc2ccccc21 | 2.87% (inactive) |
| COc1ccccc1C1CC(=O)n2c(nc(-c3ccccc3)c2-c2ccccc2)S1 (stereo not drawn) | 0.78% (inactive) |
| Oc1c(CN2CCN(c3ccc(F)cc3)CC2)cc(Cl)c2cccnc12 | -13.6% (inactive) |
| Cn1c(=O)c(Sc2ccc(Cl)cc2)c(O)c2ccccc21 | 29.7% (active) |
| CCC(=NC1CC(C)(C)NC(C)(C)C1)C1=C(O)CC(C)(C)CC1=O | 36.4% (active) |
| Cc1ccc(C(=O)OCc2nc(N)nc(Nc3ccccc3C)n2)cc1 | -3.73% (inactive) |
| COc1cc(NC(=S)NNC(=O)CC(C)C)c(OC)cc1Cl | 0.62% (inactive) |
| O=C(CS(=O)(=O)Cc1ccccc1)NCC1CCCO1 (stereo not drawn) | 46.3% (active) |

| SMILES | inhibition of the nicotinamide effect |
| --- | --- |
| CC(C)CNC(=S)NC(=O)c1ccc(Cl)cc1 | -5.06% (inactive) |
| O=C(/C=C/c1ccc([N+](=O)[O-])cc1)NCCSCc1ccco1 | -1.15% (inactive) |
| Cc1cccc(N2C(=O)SC(SC(=Nc3ccccc3)Nc3ccccc3)C2=O)c1 (stereo not drawn) | 7.31% (inactive) |
| CC(=O)c1cc(C#N)c(SCC(=O)C(C)(C)C)nc1C | -19% (inactive) |
| CCCN1C(=O)C(Cc2nc3ccccc3c(=O)n2-c2ccccc2)c2cc(C)ccc21 (stereo not drawn) | 38.7% (active) |
| CCN(c1ccccc1)S(=O)(=O)c1ccc(N)cc1 | -3.49% (inactive) |
| Cc1cccc(C(=O)c2cccc(C)c2)c1 | -6.29% (inactive) |
| O=C1CC(c2cccc(Cl)c2)CC(O)=C1C=Nc1ccccc1 (stereo not drawn) | -1.47% (inactive) |
| COc1cc(C(=O)NNC(=O)c2ccc(S(=O)(=O)N3CCCCC3)cc2)cc(OC)c1OC | -0.56% (inactive) |
| CCCn1c(=O)c(-c2ccccc2)c(O)c2ccccc21 | 3.34% (inactive) |
| Cc1ccc(OCCOCCOc2ccc(Br)cc2/C=N\NC(=O)c2ccncc2)cc1 | -1.41% (inactive) |
| O=C(Nc1cccc([N+](=O)[O-])c1)c1ccc2c(c1)OCO2 | -0.87% (inactive) |
| O=C(Nc1cc(C(F)(F)F)ccc1Cl)C(=O)N1CCCCC1 | -4.64% (inactive) |
| Cc1csc(NC(=S)Nc2cccc(Cl)c2)n1 | -1.45% (inactive) |
| O=C(N/N=C/c1ccccn1)C12CC3CC(CC(C3)C1)C2 | 3.48% (inactive) |
| Cc1nnc(NC(=O)/C=C/c2ccco2)s1 | -3.6% (inactive) |
| CC12CCC(C(=O)N(c3cccc(Cl)c3)C1=O)C2(C)C (stereo not drawn) | 3.45% (inactive) |
| CC(Sc1nc(-c2ccccc2)cc(C(F)(F)F)n1)C(=O)Nc1ccc2c(c1)OCO2 (stereo not drawn) | -1.2% (inactive) |
| COc1cc(OC)nc(S(C)(=O)=O)n1 | 2.39% (inactive) |
| CCOC12CC(C)(C)CC(C)(CC3=C1C(=O)CC(C)(C)C3)C2 (stereo not drawn) | 7.4% (inactive) |
| Cc1cc(C=O)c(C)n1-c1ccc(NC2CCCCC2)c([N+](=O)[O-])c1 | -25.3% (inactive) |
